Source: ChEMBL document CHEMBL3120099, “Novel S1P(1) receptor agonists--part 2: from bicyclo[3.1.0]hexane-fused thiophenes to isobutyl substituted thiophenes” (J Med Chem, 2014)

Tests used:
Rattus norvegicus [1] = test: Lymphopenic activity in Wistar rat assessed as reduction in blood lymphocyte count at 10 mg/kg, po after 24 hrs; type: functional
How it was run: (§1)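 Normotensive male Wistar rats given 1–10 mg/kg by gavage in 5% DMSO/7.5% succinylated gelatin. Blood taken before and 3, 6 and 24 h after dosing, with later times for some compounds. Lymphocytes counted by hematology analyzer. % LC change calculated per animal relative to the predose value (=100%). Mean ± SEM.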

Rattus norvegicus [2] = test: Lymphopenic activity in Wistar rat assessed as reduction in blood lymphocyte count at 10 mg/kg, po after 6 hrs; type: functional; parameters: scale not given: the % may be the effect or the level left; how it was run: as §1
Rattus norvegicus [3] = test: Lymphopenic activity in Wistar rat assessed as reduction in blood lymphocyte count at 10 mg/kg, po after 3 hrs; type: functional; parameters: scale not given: the % may be the effect or the level left; how it was run: as §1
[4] = biological target: Sphingosine 1-phosphate receptor 3 (Homo sapiens, UniProt Q99500); test: Agonist activity at human recombinant S1P3 receptor expressed in CHO cells assessed as membrane-bound 35S-GTPgammaS incubated 30 mins prior to substrate addition measured after 1 hr by topcount scintillation counting analysis; type: functional, cell-based
[5] = biological target: Sphingosine 1-phosphate receptor 1 (Homo sapiens, UniProt P21453); test: Agonist activity at human recombinant S1P1 receptor expressed in CHO cells assessed as membrane-bound 35S-GTPgammaS incubated 30 mins prior to substrate addition measured after 1 hr by topcount scintillation counting analysis; type: functional, cell-based
Rattus norvegicus [6] = test: Lymphopenic activity in po dosed Wistar rat assessed as reduction in blood lymphocyte count; type: functional, organism-based; how it was run: as §1
[7] = Plasma concentration in Wistar rat at 10 mg/kg, po after 24 hrs; type: ADME, organism-based; parameters: dose 10 mg/kg, route oral
[8] = Plasma concentration in Wistar rat at 10 mg/kg, po after 6 hrs; type: ADME, organism-based; parameters: dose 10 mg/kg, route oral
[9] = Plasma concentration in Wistar rat at 10 mg/kg, po after 3 hrs; type: ADME, organism-based; parameters: dose 10 mg/kg, route oral
Rattus norvegicus [10] = test: Lymphopenic activity in Wistar rat assessed as reduction in blood lymphocyte count at 10 mg/kg, po after 72 hrs; type: functional; parameters: scale not given: the % may be the effect or the level left; how it was run: as §1
Rattus norvegicus [11] = test: Lymphopenic activity in Wistar rat assessed as reduction in blood lymphocyte count at 10 mg/kg, po after 144 hrs; type: functional; parameters: scale not given: the % may be the effect or the level left; how it was run: as §1
Homo sapiens = species on record: Homo sapiens; test: Selectivity ratio of EC50 for human recombinant S1P3 receptor to EC50 for human recombinant S1P1 receptor
How it was run: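 GDP was 1 μM for S1P1 and 3 μM for S1P3. Compounds (up to 10 μM) were preincubated 30 min at rt, then incubated 1 h at rt. Bound label was counted after filtration. 10 μM S1P defined maximum. EC50s are geometric means of ≥3 independent duplicate runs.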

Sequence of Sphingosine 1-phosphate receptor 3 (Q99500 whole entry): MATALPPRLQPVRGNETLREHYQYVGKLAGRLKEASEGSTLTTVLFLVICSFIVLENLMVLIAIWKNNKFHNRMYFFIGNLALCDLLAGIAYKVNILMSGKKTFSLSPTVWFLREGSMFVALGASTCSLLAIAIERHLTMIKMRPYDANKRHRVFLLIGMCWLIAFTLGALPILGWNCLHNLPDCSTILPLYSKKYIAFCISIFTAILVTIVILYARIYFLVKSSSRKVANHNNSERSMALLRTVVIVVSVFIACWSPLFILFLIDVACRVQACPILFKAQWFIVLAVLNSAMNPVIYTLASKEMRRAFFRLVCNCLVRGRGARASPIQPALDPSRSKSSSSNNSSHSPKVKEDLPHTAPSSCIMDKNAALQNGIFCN
Sequence of Sphingosine 1-phosphate receptor 1 (P21453 whole entry): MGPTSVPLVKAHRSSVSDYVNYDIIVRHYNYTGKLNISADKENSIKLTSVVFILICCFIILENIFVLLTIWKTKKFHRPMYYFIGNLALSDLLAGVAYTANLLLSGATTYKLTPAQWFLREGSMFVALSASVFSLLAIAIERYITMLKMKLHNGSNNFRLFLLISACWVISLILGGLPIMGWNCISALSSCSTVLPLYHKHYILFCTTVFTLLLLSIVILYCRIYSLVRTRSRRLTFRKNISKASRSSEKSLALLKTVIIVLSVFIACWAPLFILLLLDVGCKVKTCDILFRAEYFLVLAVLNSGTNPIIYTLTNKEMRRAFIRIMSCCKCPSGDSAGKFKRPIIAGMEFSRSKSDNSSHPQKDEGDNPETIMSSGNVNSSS

EC50 [4] [nM]	EC50 [5] [nM]	Structure (SMILES)	further results
		CCc1ccc(-c2nc(-c3cc(C)c(OC[C@@H](O)CNC(=O)CO)c(C)c3)no2)s1	% change in blood lymphocyte count from predose (Rattus norvegicus [1]): 12%; Activity (Rattus norvegicus [2]): -77%; Activity (Rattus norvegicus [3]): -73%
> 10000	7	Cc1cc(CCC(=O)c2sc(C)c3c2CCC(C)(C)C3)cc(C)c1OCC(O)CN (racemic)	
1250	4.7	CCCCc1ccc(-c2nc(-c3cc(C)c(OCC(O)CNC(=O)CO)c(C)c3)no2)s1 (racemic)	% change in blood lymphocyte count from predose (Rattus norvegicus [1]): 18%; Activity (Rattus norvegicus [2]): -52%; Activity (Rattus norvegicus [3]): -66%
1.2	6	CCc1cc(-c2noc(-c3sc(CC)c4c3CCC(CC)(CC)C4)n2)cc(C)c1OC[C@@H](O)CNC(=O)CO	
> 10000	48	Cc1cc(CCC(=O)c2sc(C)c3c2CCC(C)(C)C3)cc(C)c1OCCCNCCO	
3830	20	CCc1sc(C(=O)CCc2cc(C)c(OC[C@@H](O)CO)c(C)c2)c2c1CCCC2	
> 10000	14	Cc1cc(CCC(=O)c2sc(C)c3c2CCC(C)(C)C3)cc(C)c1OCC(O)CNCCO (racemic)	
25	0.4	CCc1sc(C(=O)CCc2cc(C)c(OC[C@@H](O)CO)c(C)c2)c2c1CC(CC)(CC)CC2	
569	1.2	Cc1cc(CCC(=O)c2sc(C)c3c2CCC(C)(C)C3)cc(C)c1OCC(O)CNCCC(=O)O (racemic)	
242	1.3	CCc1cc(CCC(=O)c2sc(C(F)(F)F)c3c2CCC(C)(C)C3)cc(C)c1OCC(O)CNC(=O)CO (racemic)	
247	0.6	Cc1cc(-c2noc(-c3ccc(CC(C)C)s3)n2)cc(C)c1OCC(O)CNC(=O)CO (racemic)	Activity (Rattus norvegicus [6]): Dose-dependent effect; concentration at 24 h [7]: 23 ng/mL; concentration at 6 h [8]: 680 ng/mL; concentration at 3 h [9]: 1010 ng/mL; Activity (Rattus norvegicus [10]): 14%; % change in blood lymphocyte count from predose (Rattus norvegicus [1]): -66%; Activity (Rattus norvegicus [2]): -79%; Activity (Rattus norvegicus [3]): -75%
236	1.5	Cc1cc(-c2noc(-c3cc(CC(C)C)c(C)s3)n2)cc(C)c1OCC(O)CNC(=O)CO (racemic)	% change in blood lymphocyte count from predose (Rattus norvegicus [1]): -91%; Activity (Rattus norvegicus [2]): -78%; Activity (Rattus norvegicus [3]): -77%
> 10000	11	Cc1cc(CCC(=O)c2sc(C)c3c2CCC(C)(C)C3)cc(C)c1OCCNCCO	
126	0.4	CCc1sc(C(=O)CCc2cc(C)c(OC[C@@H](O)CO)c(C)c2)c2c1CC(C)(C)CC2	
11	20	CCCc1sc(-c2nc(-c3cc(C)c(OC[C@@H](O)CNC(=O)CO)c(CC)c3)no2)c2c1CC(C)(C)CC2	
15	1.6	Cc1cc(-c2noc(-c3sc(C)c4c3CCC(C)(C)C4)n2)cc(C)c1OCC(O)CNC(=O)CO (racemic)	Activity (Rattus norvegicus [11]): -7%; Activity (Rattus norvegicus [10]): -73%; % change in blood lymphocyte count from predose (Rattus norvegicus [1]): -77%; Activity (Rattus norvegicus [2]): -73%; Activity (Rattus norvegicus [3]): -70%
5270	2.7	Cc1cc(CCC(=O)c2sc(C)c(CC(C)C)c2C)cc(C)c1OCC(O)CNC(=O)CO (racemic)	
1860	4.3	CCc1ccc(-c2nc(-c3cc(C)c(OCC(O)CNC(=O)CO)c(C)c3)no2)s1 (racemic)	concentration at 24 h [7]: < 2 ng/mL; concentration at 6 h [8]: 190 ng/mL; concentration at 3 h [9]: 490 ng/mL
5270	4.8	CCc1cc(CCC(=O)c2scc3c2CCC(C)(C)C3)cc(C)c1OC[C@@H](O)CNC(=O)CO	Ratio EC50 (Homo sapiens): 100
25	1.3	CCCc1sc(C(=O)CCc2cc(C)c(OC[C@@H](O)CNC(=O)CO)c(CC)c2)c2c1CC(C)(C)CC2	
1100	3.4	Cc1cc(CCC(=O)c2sc(C)c3c2CCC(C)(C)C3)cc(C)c1OC[C@H](O)CO	Ratio EC50 (Homo sapiens): 100
74	0.5	Cc1cc(-c2noc(-c3sc(C)c(CC(C)C)c3C)n2)cc(C)c1OCC(O)CNC(=O)CO (racemic)	% change in blood lymphocyte count from predose (Rattus norvegicus [1]): -93%; Activity (Rattus norvegicus [2]): -86%; Activity (Rattus norvegicus [3]): -78%
590	7.7	Cc1cc(CCC(=O)c2ccc(CC(C)C)s2)cc(C)c1OCC(O)CNC(=O)CO (racemic)	
4450	71	Cc1cc(CCC(=O)c2sc(C)c3c2CCC(C)(C)C3)cc(C)c1OCCCO	
